Screens (PubChem BioAssay)
Sampled rows, rich in hits. Any-hit rate of the full collection: about 2.3%.
TRPC6 act – mouse TRPC6 channel activation; hit rate 0.13% among 310,000; HEK293-TRPC6 membrane potential dye fluorescence; stronger effect = higher value; B-score at 10 µM; AID 2550; Q61143;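 active = B-score of the integrated fluorescence ratio above library mean plus 3 SD, and starting fluorescence ratio within library mean plus 5 SD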;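 also: higher score means more depolarization so channel activation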
TRPC4 inh – blocks the mouse TRPC4 cation channel; hit rate 0.39% among 300,000; HEK293 TRPC4beta/mu-opioid, DAMGO-evoked Fluo4 calcium flux; stronger effect = lower value; AID 2247; B-score at 10 µM; Q9QUQ5;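 active = B-score over 3 SD under the library average, no early fluorescence shift, positive overall ratio signal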
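System: stable TRPC4beta/mu-opioid receptor HEK293 cells; Dosing: single-point compound dosing; Measured by: Fluo4 Ca2+ flux fluorescence; Read-out basis: per-well B score of integrated baseline-normalized Fluo4 ratio.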
TRPC6 inhibitor – blocks the mouse TRPC6 cation channel; Q61143; HEK293-TRPC6, membrane potential dye, ACh-evoked depolarization; stronger effect = lower value; B-score at 10 µM; hit rate 1.1% among 310,000;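 active = B-score under library mean minus 3 SD, initial fluorescence not abnormally high, positive integrated signal ratio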;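 also: B-score derived from integrated fluorescence ratio over the kinetic read; more negative B-score means stronger inhibition of depolarization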
TRPC4 potent – TRPC4 (mouse) allosteric potentiation; hit rate 0.42% among 310,000; AID 2227; HEK293 TRPC4beta/mu-opioid, DAMGO EC20, Fluo-4 Ca2+ flux; stronger effect = higher value; Q9QUQ5; B-score at 10 µM;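 active = B-score of calcium response area above 5 SD of library B-scores, with initial fluorescence ratio within 5 SD of library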;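 also: B-score of integrated fluorescence ratio over time as area under calcium response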
TRPC4 agonist – activators of mouse TRPC4 channel | HEK293 TRPC4beta/mu-opioid, Fluo4 calcium fluorescence; stronger effect = higher value | hit rate 0.49% among 310,000 | B-score at 10 µM;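 active = B-score above 5 SD of library B-scores, and initial fluorescence ratio not above library mean plus 5 SD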;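 also: positive B-score marks a calcium rise read as TRPC4 activation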
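System – HEK293 cells stably co-expressing mouse TRPC4beta and mu-opioid receptor · Signal – Fluo4 calcium-sensitive dye fluorescence, kinetic, 1 Hz baseline · Benchmarks – buffer (low) and maximal DAMGO (high) · Read-out – B score of integrated fluorescence ratio per well · Incubation – dye loading 45 min room temperature, 110 s kinetic read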
* hit, by the source's call; i = inactive.

SMILES | TRPC6 act | TRPC4 inh | TRPC6 inhibitor | TRPC4 potent | TRPC4 agonist
Cc1cc(Br)ccc1OCCn1ccnc1 | i | i | i | i | 116*
Cc1cc(C)cc(OCC(=O)N/N=C\c2cn(C)nc2C)c1 | i | i | i | i | i
CCCCN(C)C(=O)Cn1ncc2c3ccccc3n(CCC)c2c1=O | i | i | i | 21* | i
COc1ccc(-n2cnnc2SCC(=O)N(C)c2ccccc2)cc1 | i | i | i | i | i
O=C(Nc1nnc(-c2ccc(F)cc2)o1)c1cccc([N+](=O)[O-])c1 | i | -6* | i | i | 126*
O=C(Nc1ccc(F)c(Cl)c1)C1CC2CCC1C2 (stereo unspecified) | i | i | i | i | i
CCN1CCN(c2ncnc3sc(C)c(-c4ccccc4)c23)CC1 | i | i | i | i | 86*
CC(C)(C)CC(C)(C)NCC(O)COc1ccc2c(c1)CCC2 (stereo unspecified) | i | -6* | i | i | i
Cc1cccc(Nc2c3c(nc4ccccc24)CCC3)c1 | i | -6* | i | i | i
Brc1ccccc1CN1CCN(Cc2c[nH]c3ccccc23)CC1 | i | -6* | i | i | i
CCOC(=O)C1(Cc2ccccc2)CCN(Cc2cccn2-c2cccnc2)CC1 | i | i | i | i | 45*
OC[C@H]1O[C@H](OC[C@H]2O[C@H](OC[C@H]3O[C@H](O[C@]4(CO)O[C@H](CO)[C@@H](O)[C@@H]4O)[C@H](O)[C@@H](O)[C@@H]3O)[C@H](O)[C@@H](O)[C@H]2O)[C@H](O)[C@@H](O)[C@H]1O | i | i | i | i | i
O=C(Nc1ccncc1)c1cc2ccccc2cc1O | i | i | i | i | i
CC1(C)C(=O)OC(c2ccc([N+](=O)[O-])cc2)C(C)(C)C1=O (stereo unspecified) | i | i | i | i | i
CCOc1ccc(OCC(O)CNC2CCN(Cc3ccccc3)CC2)cc1 (stereo unspecified) | i | -6* | i | i | 108*
CSc1ccc(S(=O)(=O)NCC(=O)OCC(=O)N(Cc2ccccc2)C(C)C)cc1[N+](=O)[O-] | i | i | i | i | i
CN(C)CCNC(=O)c1ccccc1 | i | i | i | i | i
Cc1cc2ccccn2c1C(=O)c1cc([N+](=O)[O-])cc([N+](=O)[O-])c1 | i | i | i | 12* | i
COc1ccc(NC(=O)CN2CCC(n3c(C)nc4cc(F)ccc43)CC2)c(OC)c1 | i | i | i | i | i
CCCOc1ccc(CCCN=C(N)N)cc1Cl | i | i | i | i | 53*
O=C(Cn1c(NCCCO)nc2ccccc21)c1ccc(Br)cc1 | i | -7* | i | i | i
COc1ccccc1N1CCN(C(=O)C(C)CS(=O)(=O)c2ccc3c(c2)NC(=O)CS3)CC1 (stereo unspecified) | i | i | i | i | i
Cc1ccc(NC(=S)NC2CC3CCC(C2)N3Cc2ccco2)c(C)c1 (stereo unspecified) | i | i | i | i | 116*
O=C(CSc1nc(=O)n(CCN2CCOCC2)c2c1CCC2)Nc1ccc(OC(F)(F)F)cc1 | i | -6* | i | i | i
Cn1c(=O)c2c(nc(CN3CCN(C(c4ccccc4)c4ccccc4)CC3)n2CCCO)n(C)c1=O | i | i | i | 13* | i
SMILES | TRPC6 act | TRPC4 inh | TRPC6 inhibitor | TRPC4 potent | TRPC4 agonist
CCOC(=O)C1CCCN(CCC(C)c2ccccc2)C1 (stereo unspecified) | i | i | i | i | i
CCCOc1cc(C)c(S(=O)(=O)n2ccc(C)n2)cc1C | i | i | i | 13* | i
O=C1OCCN1CCNCc1cn(-c2ccc(F)cc2)nc1-c1ccccc1Cl | i | i | i | i | i
Cc1ccc(-c2nc(CS(=O)CC(=O)NCCN3CCCCC3C)c(C)o2)cc1 (stereo unspecified) | i | i | i | i | i
Cc1ccccc1C(=O)NNC(=S)NC(=O)c1ccccc1 | i | i | i | i | 205*
COc1ccc(CC(=O)NNS(=O)(=O)c2ccc([N+](=O)[O-])cc2)cc1OC | i | i | i | i | i
CC(C)(C)C(=O)Cn1c(=N)n(Cc2ccccc2)c2ccccc21 | i | i | i | i | i
CCOC(=O)C1=NNC(C(=O)c2ccccc2)C1c1ccc(C)cc1 (stereo unspecified) | i | -8* | i | i | i
Cc1ccccc1CC(=O)NC1CCCc2ccccc21 (stereo unspecified) | i | i | i | i | i
Fc1ccccc1N1CCN(C(c2ccccn2)c2nnnn2C2CCCCC2)CC1 (stereo unspecified) | i | i | i | i | i
CCCCC(=O)NC(c1ccccc1)c1ccc2cccnc2c1O (stereo unspecified) | i | i | i | i | i
Cc1cc(C)cc(N(CC(=O)Nc2ccc(C)cc2Cl)S(=O)(=O)c2c(C)[nH]c(=O)[nH]c2=O)c1 | i | i | i | 22* | i
O=C1C=C(O)CC(c2ccc(Cl)c(Cl)c2)C1 (stereo unspecified) | i | i | i | 11* | i
CCN(CC)c1ccc(N=CN2CCOCC2)cc1 | i | i | i | i | i
O=c1c2cc(Br)ccc2nc(-c2cccc(C(F)(F)F)c2)n1O | i | i | i | i | 193*
Cc1ccc(C(=O)NCCNS(=O)(=O)c2ccccc2[N+](=O)[O-])cc1 | i | i | i | i | i
CCOP(=O)(OCC)c1nc(-c2cccc3ccccc23)oc1NCc1ccc(OC)cc1 | i | i | i | 13* | i
COCCNC(=O)c1onc(CSc2ccccc2)c1C(=O)NCCOC | i | i | i | i | i
Fc1ccc(CN2CCCCCCC2)cc1 | i | i | i | i | i
Cc1ccc(CN2CCSc3ccc(C(=O)NCCCN4CCOCC4)cc32)cc1 | i | i | i | i | i
CCOc1ccc(N2C(=O)C3=C(C(c4ccc(Cl)cc4)=NCCN3)C2c2cccnc2)cc1 (stereo unspecified) | i | i | i | i | i
